Compound activity (PubChem)
M1 antag = antagonists of human M1 muscarinic receptor. inhibition, % at 3 µM. P11229. AID 588852. CHO-K1 hM1, Fluo-8 calcium fluorescence, ACh EC80 antagonist. hit rate 1.3% among 360,000;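 active means percent inhibition above its own plate's cutoff, namely the mean of that plate's compound wells plus 3 SD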;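 further: peak over basal fluorescence ratio during 140 s after agonist addition; 0% = ACh EC80 plus DMSO and 100% = DMSO alone without agonist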
Target sequence (P11229 whole entry, looked up): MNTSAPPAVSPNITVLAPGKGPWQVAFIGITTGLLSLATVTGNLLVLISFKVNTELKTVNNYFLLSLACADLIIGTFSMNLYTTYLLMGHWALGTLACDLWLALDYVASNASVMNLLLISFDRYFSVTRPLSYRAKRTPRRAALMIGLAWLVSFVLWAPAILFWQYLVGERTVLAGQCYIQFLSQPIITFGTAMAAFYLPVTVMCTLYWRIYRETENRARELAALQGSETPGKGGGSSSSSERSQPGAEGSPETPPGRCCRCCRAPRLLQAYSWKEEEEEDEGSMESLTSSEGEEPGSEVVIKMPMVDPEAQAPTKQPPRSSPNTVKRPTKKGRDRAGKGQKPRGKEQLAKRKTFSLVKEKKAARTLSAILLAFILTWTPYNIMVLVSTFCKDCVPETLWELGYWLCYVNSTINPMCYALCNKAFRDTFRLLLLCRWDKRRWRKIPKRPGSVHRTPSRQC
CHRM5 agonist = agonists of human muscarinic M5 receptor (CHRM5) | CHO-K1 hM5 cells, Fluo-8 calcium fluorescence; 0% DMSO wells, 100% maximal acetylcholine response | P08912 | hit rate 0.19% among 360,000 | activation, % at 3 µM;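 active means activation above the run's mean over test compounds plus 3 SD, cut at about 23% in these data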;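 further: signal is peak over basal fluorescence ratio across the kinetic read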
M1 PAM = human CHRM1 positive allosteric modulation; P11229; CHO-K1 hM1, Fluo-8 calcium fluorescence, ACh EC20; 0% = ACh EC20, 100% = maximal ACh; activation, % at 3 µM; hit rate 0.088% among 360,000; AID 588819; in the data active means activation above about 19%, passing the limit was not always enough
CHRM1 agonist = agonists of human M1 muscarinic receptor; P11229; CHO-K1 hM1, Fluo-8 calcium fluorescence, agonist mode; 0% DMSO, 100% acetylcholine EC100; activation, % at 3 µM; hit rate 0.33% among 360,000; AID 588814;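 active means activation above the run's mean compound activation plus 3 SD, cut at about 16% in these data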;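 further: peak over basal fluorescence ratio within a 140 s kinetic read after compound addition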
M5 PAM = positive allosteric modulators of human muscarinic M5 receptor; P08912; CHO-K1 hM5, Fluo-8 calcium, ACh EC20 PAM; 0% = ACh EC20, 100% = ACh EC100; activation, % at 3 µM; hit rate 0.3% among 360,000;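 active means activation above the run cutoff, the mean activation of all test compounds plus 3 SD, cut at about 18% in these data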
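Probe or stimulus: acetylcholine, EC20 level; Assay system: human M5 receptor in CHO-K1 cells; Schedule: compound preincubation 140 s before EC20 acetylcholine addition; Technique: intracellular calcium via Fluo-8 fluorescence; Dosing: single-point, 3 µM nominal; Read-out basis: percent activation from peak-over-basal fluorescence ratio, scaled EC20-to-EC100 acetylcholine; Repeats: one well per compound, no replicates.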
M5 antag = antagonists of human muscarinic M5 receptor (CHRM5) | P08912 | CHO-hM5 cells, Fluo-8 calcium fluorescence, ACh EC80 | inhibition, % at 3 µM | hit rate 0.59% among 360,000 | AID 624040;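 active means inhibition above a per-plate cutoff, the mean of that plate's test compounds plus 3 SD, cut at about 27% in these data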;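 further: 0% = acetylcholine EC80 with DMSO and 100% = DMSO without agonist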
Active calls of the source: *. In the library only some 2% were active in any assay of this set; here they are far more common.

Screening CN(C(=O)CSc1nc2ccccc2c(=O)n1-c1ccc(F)cc1)C1CCS(=O)(=O)C1 (stereo not given) returned M1 antag -6, CHRM5 agonist 0, M1 PAM 4, CHRM1 agonist -1, M5 PAM 3 and M5 antag 2.
`COc1ccc(NC(=O)CCNC(=O)N2CC(=O)Nc3ccccc32)cc1OC` gave M1 antag -16, CHRM5 agonist 0, M1 PAM 8, CHRM1 agonist -1, M5 PAM 7 and M5 antag -8.
O=C1CSC(=S)N1N=Cc1c(F)cccc1Cl was read as M1 antag -4, CHRM5 agonist 1, M1 PAM 2, CHRM1 agonist -1, M5 PAM -3 and M5 antag 2.
For CCN1CCCSC1=S the results were M1 antag -12, CHRM5 agonist 1, M1 PAM 5, CHRM1 agonist -2, M5 PAM -2 and M5 antag 1.
CC(C)(C)OC(=O)N1CCCN(C(c2ccnc3ccccc23)c2nnnn2-c2ccc3c(c2)OCCO3)CC1 (stereo not given) was read as CHRM5 agonist 4, M5 PAM -2 and M5 antag -7.
Screening CCCCc1c(O)nc(SCC(=O)N2CCOCC2)n(-c2ccc(C)cc2)c1=O returned M1 antag -3, CHRM5 agonist 3, M1 PAM 3, CHRM1 agonist -3, M5 PAM 1 and M5 antag -3.
Screening Cc1cc(C)cc(-c2nnc(SCC(=O)NCC3CCCO3)o2)c1 (stereo not given) returned M1 antag -25, CHRM5 agonist -3, M1 PAM 28*, CHRM1 agonist 1, M5 PAM -1 and M5 antag 9.
`Cc1cc2nc(-c3ccccc3)c(CC(C)(C)C)n2c(C)c1Br` gave M1 antag 8, CHRM5 agonist -5, M1 PAM -4, CHRM1 agonist -9, M5 PAM 1 and M5 antag -12.
Cc1cnc(CNC(=O)c2ccc(OC3CCN(C(=O)C4CC4)CC3)cc2)cn1 was read as M1 antag -6, CHRM5 agonist 17, M1 PAM 9, CHRM1 agonist 2, M5 PAM 23* and M5 antag 0.
CCOC(=O)c1cc(-c2ccccc2)sc1NC(=O)C(C)OC(=O)c1cccc(S(=O)(=O)N(C)C)c1 (stereo not given) was read as M1 antag -6, CHRM5 agonist -1, M1 PAM 5, CHRM1 agonist -5, M5 PAM 20* and M5 antag 7.
`O=C(NC1CC1)C1CCN(C2CCN(C(=O)/C=C/c3cccs3)CC2)CC1` gave M1 antag -14, CHRM5 agonist -2, M1 PAM 7, CHRM1 agonist -7, M5 PAM 28* and M5 antag 29*.
Cc1cc(C(C)(C)C)ccc1OCCOCCN1CCCC1 was read as M1 antag 33*, CHRM5 agonist -4, M1 PAM -25, CHRM1 agonist -9, M5 PAM -7 and M5 antag 2.
For Cc1cc(C)cc(N(CC(=O)NCc2ccco2)C(=O)c2snc(C(N)=O)c2N)c1 the results were M1 antag -4, CHRM5 agonist 5, M1 PAM 9, CHRM1 agonist 4, M5 PAM -9 and M5 antag 15.
Screening COCCn1c2nc(=O)n(-c3ccccc3)c(=O)c-2nc2ccccc21 returned M1 antag 18, CHRM5 agonist 28*, M1 PAM -22, CHRM1 agonist 56*, M5 PAM -6 and M5 antag 8.
`C[C@H](NC(=O)c1nc[nH]c1C(=O)N(C)CCO)c1ccccc1` gave M1 antag -12, CHRM5 agonist 1, M1 PAM 15, CHRM1 agonist 1, M5 PAM 1 and M5 antag -6.
Screening COc1nc(-c2ccc(C)cc2)ccc1-c1noc(-c2ccco2)n1 returned M1 antag -19, CHRM5 agonist -1, M1 PAM 11, CHRM1 agonist -1, M5 PAM 28* and M5 antag -6.
